Measured values from ChEMBL document CHEMBL5058577, “EUbOPEN Chemogenomics Library 2 (Multiplex)” (2022).

System: Fibroblast
Experiment: Multiplex assay against human fibroblast
Assay type: toxicity, cell-based
Procedure, shortened: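 Cells stained live at seeding with Hoechst33342, BioTracker Green Microtubule Cytoskeleton Dye, MitoTracker Red and Annexin V Alexa Fluor 680 were imaged on a CQ1 microscope at 37°C and 5% CO2 after compound addition. Their classification by CellPathfinder machine-learning gating ran from Hoechst high-intensity objects versus normal cells, to healthy, pyknosed or fragmented nuclei among normal cells, to mitotic or apoptotic among pyknosed cells. Tubulin, mitochondrial-mass and membrane-permeability phenotypes are per cents of healthy-nucleus cells.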

[1] = 12 h, 1 µM, compound concentration 1 uM, replicate 1
[2] = 12 h, 1 µM, compound concentration 1 uM, replicate 2
[3] = 12 h, 10 µM, compound concentration 10 uM, replicate 1
[4] = 12 h, 10 µM, compound concentration 10 uM, replicate 2
[5] = 24 h, 1 µM, compound concentration 1 uM, replicate 1
[6] = 24 h, 1 µM, compound concentration 1 uM, replicate 2
[7] = 24 h, 10 µM, compound concentration 10 uM, replicate 1
[8] = 24 h, 10 µM, compound concentration 10 uM, replicate 2
[9] = 48 h, 1 µM, compound concentration 1 uM, replicate 1
[10] = 48 h, 1 µM, compound concentration 1 uM, replicate 2
[11] = 48 h, 10 µM, compound concentration 10 uM, replicate 1
[12] = 48 h, 10 µM, compound concentration 10 uM, replicate 2

CSc1nc(NC2CCCC2)c([N+](=O)[O-])c(NC2CCCC2)n1 [GS-39783]
Population Apoptotic (%) [1]: 50% | Population Fragmented Nuclei (%) [1]: 16% | Population Healthy Nuclei (%) [1]: 66% | Population Hoechst High Intensity Objects (%) [1]: 3% | Population Membrane Permeable-Phenotype (%) [1]: 2% | Population Mitochondria Different-Phenotype (%) [1]: 6% | Population Mitotic Cells (%) [1]: 50% | Population Normal (%) [1]: 96% | Population Pyknosed Nuclei (%) [1]: 16% | Population Tubulin-Different-Phenotype (%) [1]: 29% | Total Cell Count [1]: 137 | Population Apoptotic (%) [2]: 39% | Population Fragmented Nuclei (%) [2]: 28% | Population Healthy Nuclei (%) [2]: 46% | Population Hoechst High Intensity Objects (%) [2]: 5% | Population Membrane Permeable-Phenotype (%) [2]: 10% | Population Mitochondria Different-Phenotype (%) [2]: 10% | Population Mitotic Cells (%) [2]: 60% | Population Normal (%) [2]: 94% | Population Pyknosed Nuclei (%) [2]: 25% | Population Tubulin-Different-Phenotype (%) [2]: 57% | Total Cell Count [2]: 135 | Population Apoptotic (%) [3]: 54% | Population Fragmented Nuclei (%) [3]: 16% | Population Healthy Nuclei (%) [3]: 62% | Population Hoechst High Intensity Objects (%) [3]: 5% | Population Membrane Permeable-Phenotype (%) [3]: 0% | Population Mitochondria Different-Phenotype (%) [3]: 5% | Population Mitotic Cells (%) [3]: 45% | Population Normal (%) [3]: 94% | Population Pyknosed Nuclei (%) [3]: 21% | Population Tubulin-Different-Phenotype (%) [3]: 39% | Total Cell Count [3]: 184 | Population Apoptotic (%) [4]: 36% | Population Fragmented Nuclei (%) [4]: 25% | Population Healthy Nuclei (%) [4]: 52% | Population Hoechst High Intensity Objects (%) [4]: 6% | Population Membrane Permeable-Phenotype (%) [4]: 4% | Population Mitochondria Different-Phenotype (%) [4]: 16% | Population Mitotic Cells (%) [4]: 63% | Population Normal (%) [4]: 93% | Population Tubulin-Different-Phenotype (%) [4]: 70% | Total Cell Count [4]: 165 | Population Apoptotic (%) [5]: 30% | Population Fragmented Nuclei (%) [5]: 12% | Population Healthy Nuclei (%) [5]: 69% | Population Hoechst High Intensity Objects (%) [5]: 2% | Population Membrane Permeable-Phenotype (%) [5]: 3% | Population Mitochondria Different-Phenotype (%) [5]: 4% | Population Mitotic Cells (%) [5]: 69% | Population Normal (%) [5]: 97% | Population Pyknosed Nuclei (%) [5]: 17% | Population Tubulin-Different-Phenotype (%) [5]: 27% | Total Cell Count [5]: 132 | Population Apoptotic (%) [6]: 32% | Population Fragmented Nuclei (%) [6]: 31% | Population Healthy Nuclei (%) [6]: 44% | Population Membrane Permeable-Phenotype (%) [6]: 10% | Population Mitochondria Different-Phenotype (%) [6]: 12% | Population Mitotic Cells (%) [6]: 67% | Population Pyknosed Nuclei (%) [6]: 23% | Population Tubulin-Different-Phenotype (%) [6]: 60% | Total Cell Count [6]: 133 | Population Apoptotic (%) [7]: 58% | Population Fragmented Nuclei (%) [7]: 17% | Population Healthy Nuclei (%) [7]: 65% | Population Hoechst High Intensity Objects (%) [7]: 2% | Population Membrane Permeable-Phenotype (%) [7]: 0% | Population Mitochondria Different-Phenotype (%) [7]: 4% | Population Mitotic Cells (%) [7]: 41% | Population Normal (%) [7]: 97% | Population Pyknosed Nuclei (%) [7]: 17% | Population Tubulin-Different-Phenotype (%) [7]: 33% | Total Cell Count [7]: 172 | Population Apoptotic (%) [8]: 36% | Population Fragmented Nuclei (%) [8]: 25% | Population Healthy Nuclei (%) [8]: 52% | Population Hoechst High Intensity Objects (%) [8]: 7% | Population Membrane Permeable-Phenotype (%) [8]: 6% | Population Mitochondria Different-Phenotype (%) [8]: 10% | Population Mitotic Cells (%) [8]: 63% | Population Normal (%) [8]: 92% | Population Pyknosed Nuclei (%) [8]: 21% | Population Tubulin-Different-Phenotype (%) [8]: 57% | Total Cell Count [8]: 164 | Population Apoptotic (%) [9]: 70% | Population Fragmented Nuclei (%) [9]: 22% | Population Healthy Nuclei (%) [9]: 69% | Population Hoechst High Intensity Objects (%) [9]: 4% | Population Membrane Permeable-Phenotype (%) [9]: 1% | Population Mitochondria Different-Phenotype (%) [9]: 5% | Population Mitotic Cells (%) [9]: 30% | Population Normal (%) [9]: 95% | Population Pyknosed Nuclei (%) [9]: 7% | Population Tubulin-Different-Phenotype (%) [9]: 29% | Total Cell Count [9]: 134 | Population Apoptotic (%) [10]: 33% | Population Fragmented Nuclei (%) [10]: 41% | Population Healthy Nuclei (%) [10]: 44% | Population Hoechst High Intensity Objects (%) [10]: 3% | Population Membrane Permeable-Phenotype (%) [10]: 23% | Population Mitochondria Different-Phenotype (%) [10]: 14% | Population Mitotic Cells (%) [10]: 66% | Population Normal (%) [10]: 96% | Population Pyknosed Nuclei (%) [10]: 14% | Population Tubulin-Different-Phenotype (%) [10]: 60% | Total Cell Count [10]: 129 | Population Apoptotic (%) [11]: 66% | Population Fragmented Nuclei (%) [11]: 19% | Population Healthy Nuclei (%) [11]: 65% | Population Hoechst High Intensity Objects (%) [11]: 2% | Population Membrane Permeable-Phenotype (%) [11]: 1% | Population Mitochondria Different-Phenotype (%) [11]: 5% | Population Mitotic Cells (%) [11]: 33% | Population Normal (%) [11]: 97% | Population Pyknosed Nuclei (%) [11]: 14% | Population Tubulin-Different-Phenotype (%) [11]: 41% | Total Cell Count [11]: 168 | Population Apoptotic (%) [12]: 60% | Population Fragmented Nuclei (%) [12]: 40% | Population Healthy Nuclei (%) [12]: 46% | Population Hoechst High Intensity Objects (%) [12]: 6% | Population Membrane Permeable-Phenotype (%) [12]: 6% | Population Mitochondria Different-Phenotype (%) [12]: 7% | Population Mitotic Cells (%) [12]: 40% | Population Normal (%) [12]: 93% | Population Pyknosed Nuclei (%) [12]: 13% | Population Tubulin-Different-Phenotype (%) [12]: 60% | Total Cell Count [12]: 193
